For 13 compounds, Potency ratio results are on record in ChEMBL document CHEMBL1126626, “Synthesis and pharmacological evaluation of (nitrooxy)alkyl apovincaminates” (1993).

The test system of test [1] is Canis familiaris. Description: Effect on femoral blood flow (FBF) was studied, after intra arterial administration in anesthetized dogs relative to vinpocetine. It counts as functional, Canis lupus familiaris. The method, boiled down: (§1)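 Compounds were given intraarterially to anesthetized dogs. Dose-response curves were built from peak response values. Potency was expressed as a ratio to vinpocetine, set at 1.0.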

In test [2] the test system is Canis familiaris. The test is described as follows: Effect on vertebral blood flow (VBF) was studied, after intra arterial administration in anesthetized dogs relative to vinpocetine. The test is classed as functional, Canis lupus familiaris. The method, boiled down:
as §1

The structures appear in SMILES notation.

For `CC[C@@]12C=C(C(=O)OCCCO[N+](=O)[O-])n3c4c(c5ccccc53)CCN(CCC1)[C@H]42`, the Potency ratio in the test with Canis familiaris [1] worked out at 1.91; in the test on Canis familiaris [2], 1.85.

Consider `CC[C@@]12C=C(C(=O)OCCCCCCCO[N+](=O)[O-])n3c4c(c5ccccc53)CCN(CCC1)[C@H]42`, for which the values for the Potency ratio in the test with Canis familiaris [1] and in the test with Canis familiaris [2] were 0.67 and 0.82, respectively.

With `CC[C@@]12C=C(C(=O)OCCO[N+](=O)[O-])n3c4c(c5ccccc53)CCN(CCC1)[C@H]42`, the values for the Potency ratio in the test with Canis familiaris [1] and in the test with Canis familiaris [2] were 4.72 and 3.83, respectively.

For the compound `CCOC(=O)C1=C[C@]2(CC)CCCN3CCc4c(n1c1ccccc41)[C@@H]32` [VINPOCETINE], the Potency ratio with Canis familiaris [1] and with Canis familiaris [2] was 1 in each case.

For `CC[C@@]12C=C(C(=O)OCCCCCO[N+](=O)[O-])n3c4c(c5ccccc53)CCN(CCC1)[C@H]42`, the values for the Potency ratio with Canis familiaris [1] and in the test on Canis familiaris [2] were 1.07 and 1.09, respectively.

On to `CC[C@@]12C=C(C(=O)OCCCCCCCCCCO[N+](=O)[O-])n3c4c(c5ccccc53)CCN(CCC1)[C@H]42`, for which the Potency ratio with Canis familiaris [1] was 0.16; in the test with Canis familiaris [2], 0.48.

Consider `CC[C@@]12C=C(C(=O)OCCCCO[N+](=O)[O-])n3c4c(c5ccccc53)CCN(CCC1)[C@H]42`, for which the Potency ratio in the test with Canis familiaris [1] turned out to be 1.63; in the test with Canis familiaris [2] it was 1.25.

Take `CC[C@@]12C=C(C(=O)OCCO[N+](=O)[O-])n3c4c(c5ccc(Br)cc53)CCN(CCC1)[C@H]42`: the Potency ratio amounted to 0.36 in the test on Canis familiaris [1] and 0.58 with Canis familiaris [2].

In the case of `CC[C@@]12C=C(C(=O)OCCCCCCCCCCCO[N+](=O)[O-])n3c4c(c5ccccc53)CCN(CCC1)[C@H]42`, the Potency ratio in the test with Canis familiaris [1] is listed as 0.38; in the test on Canis familiaris [2], 0.33.

`CC[C@]12CCCN3CCc4c(n(c5cc(Br)ccc45)[C@@](O)(C(=O)OC)C1)[C@@H]32` [BROVINCAMINE]: the Potency ratio is recorded as 0.28 with Canis familiaris [1] and 0.17 in the test on Canis familiaris [2].

In the case of `CC[C@@]12C=C(C(=O)OCCCCCCO[N+](=O)[O-])n3c4c(c5ccccc53)CCN(CCC1)[C@H]42`, the Potency ratio in the test on Canis familiaris [1] stood at 0.84; in the test with Canis familiaris [2], 0.99.

As to `CC[C@@]12C=C(C(=O)OCCCCCCCCCO[N+](=O)[O-])n3c4c(c5ccccc53)CCN(CCC1)[C@H]42`, the results for the Potency ratio with Canis familiaris [1] and in the test with Canis familiaris [2] were 0.15 and 0.33, respectively.

Take `CC[C@@]12C=C(C(=O)OCCCCCCCCO[N+](=O)[O-])n3c4c(c5ccccc53)CCN(CCC1)[C@H]42`: the Potency ratio with Canis familiaris [1] was determined as 0.34; in the test on Canis familiaris [2], 0.35.
